# Only some compounds are listed: those with a hit (about 2.1% of all), similar ones and a draw of the others.
# ASAP1 inh – ASAP1 ArfGAP inhibition. Q9ULH1. ASAP1-stimulated ARF1 GTP hydrolysis, GDP FP detection. inhibition, % at 16.5 µM. hit rate 0.19% among 360,000; in the data active = inhibition above about 25%;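 also: 0% = vehicle with enzyme and substrate and 100% = no enzyme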
# Target sequence (Q9ULH1 325-724 limits assumed): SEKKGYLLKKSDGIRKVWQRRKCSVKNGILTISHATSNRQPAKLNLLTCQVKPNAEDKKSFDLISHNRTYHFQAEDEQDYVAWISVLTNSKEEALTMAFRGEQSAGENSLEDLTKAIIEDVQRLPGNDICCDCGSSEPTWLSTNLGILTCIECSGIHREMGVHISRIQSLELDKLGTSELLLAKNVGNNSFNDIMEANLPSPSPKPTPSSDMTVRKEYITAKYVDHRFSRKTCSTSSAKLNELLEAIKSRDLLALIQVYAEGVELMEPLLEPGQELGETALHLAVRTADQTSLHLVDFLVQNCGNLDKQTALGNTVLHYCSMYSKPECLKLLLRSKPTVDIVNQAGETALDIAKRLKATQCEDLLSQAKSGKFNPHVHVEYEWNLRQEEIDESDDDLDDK
# Statin myotox sup – suppressors of simvastatin-induced myotoxicity in C2C12 myotubes; ATP luminescence, 48 h; scaled: DMSO 0, geranylgeraniol control 100; rescue of ATP level, % at 7.49 µM; hit rate 0.78% among 330,000; AID 602340;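 active = mean ATP rescue above about 67%, or every replicate alone reaching that limit, limit read from the data, passing the limit was not always enough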;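 also: myotubes were challenged with 10 µM simvastatin during compound exposure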
# A3G deaminase – blocks human APOBEC3G single-stranded DNA deamination. inhibition, % at 20 µM. AID 493012. recombinant A3G, ssDNA deamination FAM/TAMRA fluorescence. hit rate 0.28% among 330,000;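 active = inhibition of at least 40% at 20 µM, with no more than 30% in the related APOBEC3A deaminase screen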;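 also: plate controls were DMSO wells with A3G for no effect and wells lacking A3G enzyme for full effect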
# APOBEC3A inh – inhibitors of human APOBEC3A DNA deaminase. P31941. recombinant A3A, FAM/TAMRA ssDNA deamination fluorescence. inhibition, % at 20 µM. hit rate 0.41% among 330,000. AID 493011;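 active = at least 40% inhibition at 20 µM here, with at most 30% in a related deaminase screen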;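 also: plate controls were A3A with DMSO for no effect and wells lacking A3A enzyme for full effect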
# Mot1-301 SUMO – blocks SUMOylation pathway, rescuing yeast Mot1-301 growth. growth rescue, % at 18.8 µM. AID 2716. S. cerevisiae Mot1-301 growth rescue, ATP luminescence, 38.5C; percent above DMSO median, 100 means doubled. hit rate 1% among 320,000;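 active = every valid replicate shows activation above 250% relative to neutral control wells; inactive = the rest, any valid replicate at or below 250%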;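 also: OY570 slx delta 5 strain wells were the positive control but not used for scaling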
# ARFGAP1 inh – inhibitors of rat ARFGAP1; Arfgap1-stimulated ARF1 GTP hydrolysis, GDP FP detection; inhibition, % at 16.5 µM; hit rate 0.26% among 360,000;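 active = inhibition above a per-plate limit, mean inhibition of low control wells plus 3 SD, cut at about 25% in these data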;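 also: 0% = DMSO wells with enzyme and 100% = wells lacking Arfgap1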
# Target sequence (Q62848 1-136 limits assumed): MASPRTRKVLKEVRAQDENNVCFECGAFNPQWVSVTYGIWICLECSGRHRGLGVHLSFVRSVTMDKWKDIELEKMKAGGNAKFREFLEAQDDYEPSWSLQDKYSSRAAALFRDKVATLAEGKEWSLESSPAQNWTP
#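 System: truncated rat Arfgap1 GAP domain / Benchmarks: high control wells lacking Arfgap1, low control full reaction with DMSO / Times: compound-enzyme preincubation 20 min, reaction 120 min, detection 60 min, 25 °C / Repeats: one replicate per compound / Also added: human ARF1(Δ1-17)-GTP substrate / Measured by: Tracer-displacement fluorescence polarization with EDTA stop, 620/688 nm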
# A3A conf – confirmation of human APOBEC3A DNA deaminase inhibitors; shares compounds with APOBEC3A inh; recombinant A3A, ssDNA deaminase UDG fluorescence assay; hit rate 63% among 1,400; inhibition, % at 20 µM;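 active = inhibition reaching a set limit, 80% of the first screen's cutoff, at 20 µM in any replicate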;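 also: plate controls were DMSO wells with A3A for no effect and wells lacking A3A enzyme for full effect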
# UDG ctr A3A – inhibits UDG, flagging false APOBEC3A inhibitors | shares compounds with APOBEC3A inh | UDG counterscreen, FAM/TAMRA uracil oligo fluorescence | inhibition, % at 20 µM | 1,000 tested, under 10 active; call rule not given here
# Starred values were filed as active, the others as inactive; nt = not tested or not shown.
SMILES,ASAP1 inh,Statin myotox sup,A3G deaminase,APOBEC3A inh,Mot1-301 SUMO,ARFGAP1 inh,A3A conf,UDG ctr A3A
O=C(Nc1ccc(Br)cn1)c1coc(=O)c(Br)c1,-5,7,24,62*,-19,6,21*,-5
Cc1ccccc1NC(=O)C1c2cccc[n+]2CC(=O)N1c1c(C)cccc1C (centres undefined),-24,nt,17,40*,-22,-1,18,nt
CN1CCC(N(C)S(=O)(=O)c2ccc(NC(=O)COc3ccc(Br)cc3Cl)cc2)CC1,7,nt,-6,42*,3,3,48*,2
C/C(CC(=O)Nc1ccc(Cl)c(Cl)c1)=N\NC(=O)C(=O)N1CCCCC1,3,7,9,62*,-16,5,16*,-1
Cc1cc(C)[n+](C)n1CC(O)Cn1c2ccccc2c2ccccc21 (centres undefined),16,nt,11,45*,23,-6,76*,2
CCS(=O)(=O)Nc1ccc2c(c1)C(=O)N(C)C[C@H](OC)[C@@H](C)CN(Cc1ccccn1)[C@H](C)CO2,nt,-5,nt,nt,nt,nt,nt,nt
COc1ccc(CN(C)C(=O)CCCNC(=O)c2ccc(Cl)cc2)cc1,-21,3,7,46*,2,0,31,nt
Cc1cccc(S(=O)(=O)N(C)C[C@@H]2OCc3ccccc3-c3c(n(C)c4ccccc34)C(=O)N([C@@H](C)CO)C[C@@H]2C)c1,nt,11,nt,nt,nt,nt,nt,nt
Cn1cnc(NCc2ccccc2)c1[N+](=O)[O-],1,nt,-3,44*,27,5,-4,-2
COc1ccc(/C=C/C(=O)N(CCC(N)=O)c2ccccc2)cc1S(=O)(=O)N1CCOCC1,2,4,-3,41*,nt,-2,27*,-36
CCOC(=O)c1ccc2c(c1)n(CC)c(C)[n+]2CC,-5,nt,13,73*,6,-3,69*,-2
Cc1ccc(S(=O)(=O)N(C)C[C@@H]2Oc3ccc(NS(=O)(=O)c4cccs4)cc3C(=O)N([C@H](C)CO)C[C@@H]2C)cc1,nt,-23,nt,nt,nt,nt,nt,nt
COC(=O)c1[nH]c2ccc(Br)cc2c1NC(=O)CN1CCN(C2CCCCC2)CC1,1,-27,21,47*,96,5,28,nt
CCS(=O)(=O)Nc1ccc2c(c1)C(=O)N(C)C[C@@H](OC)[C@@H](C)CN(C(=O)C1CC1)[C@H](C)CO2,nt,-8,nt,nt,nt,nt,nt,nt
CC1(C)CN(c2cccc(-c3ccnc4ncnn34)c2)C1=O,-16,1,-8,54*,17,-4,-8,-2
O=S(=O)(N[C@@H]1CC[C@H](CCn2cc(C3CC3)nn2)O[C@H]1CO)c1ccc(Cl)cc1,nt,7,nt,nt,nt,nt,nt,nt
COCC#Cc1cnc2c(c1)C(=O)N([C@H](C)CO)C[C@@H](C)[C@@H](CN(C)S(=O)(=O)c1ccccc1)O2,nt,-3,nt,nt,nt,nt,nt,nt
COc1cc(OC)cc(-c2nnc(SCC(=O)N(C(C)C)C(C)C)o2)c1,4,-17,-3,90*,-15,6,0,0
COc1ccc(C=NCCC2(O)CC(C)N(C)CC2C)cc1 (centres undefined),-4,9,1,48*,-8,-9,1,nt
CN1CCC(N(C)S(=O)(=O)c2ccc(NC(=O)COc3cccc(Cl)c3)cc2)CC1,8,nt,-8,-3,-2,4,nt,nt
Cc1ccc(S(=O)(=O)/N=C2/NC(=O)/C(=C/c3ccc(Br)o3)S2)cc1,-1,nt,-6,52*,53,-4,-5,1
Cc1[nH]c2ccccc2c1/C=C/c1cc[n+](C)cc1,2,-161,nt,nt,nt,10,nt,nt
CCOc1ccc(/C=c2\sc3nc(-c4ccco4)nn3c2=O)cc1OCC,1,-9,19,74*,-10,7,31*,-4
COc1ccc2c(c1)CC/C(=C\c1ccc(OC)c(Cn3cccn3)c1)C2=O,14,-13,-2,0,-1,7,nt,nt
CCC(=O)Nc1ccc2c(c1)OC[C@@H](C)N(C(=O)c1ccc(F)cc1)C[C@H](C)[C@@H](OC)CN(C)C2=O,nt,-10,nt,nt,nt,nt,nt,nt
SMILES,ASAP1 inh,Statin myotox sup,A3G deaminase,APOBEC3A inh,Mot1-301 SUMO,ARFGAP1 inh,A3A conf,UDG ctr A3A
Cc1ccc(C(=O)Oc2ccc(C(=O)COC(=O)C3CC(=O)N(Cc4ccco4)C3)cc2)cc1 (centres undefined),nt,-6,5,-3,-9,nt,nt,nt
CO[C@H]1CN(C)C(=O)c2ccc(NC(=O)C3CCOCC3)cc2OC[C@@H](C)N(C(=O)c2ccccc2)C[C@@H]1C,nt,6,nt,nt,nt,nt,nt,nt
COc1ccc(C2=[N+](C)CCn3cccc32)c(OC)c1,-8,nt,14,63*,241,-5,73*,3
NS(=O)(=O)c1cc(C(=O)OCC(=O)Nc2ccc3[nH]c(=O)[nH]c3c2)ccc1Cl,-2,1,2,50*,-6,14,44*,-3
Cc1nc2ccc(NC(=O)C3COc4ccccc4O3)cc2s1 (centres undefined),-6,0,16,49*,78,7,60*,2
C[C@H](CO)N1C[C@H](C)[C@@H](CN(C)C(=O)Nc2ccc(C(F)(F)F)cc2)Oc2c(NS(=O)(=O)c3ccc(Cl)cc3)cccc2C1=O,nt,-46,nt,nt,nt,nt,nt,nt
CN(CC(=O)Nc1ccccc1Br)C(=O)c1cc([N+](=O)[O-])ccc1N1CCOCC1,-2,10,7,42*,0,-3,-1,nt
O=c1oc(-c2ccccc2)nc2sc3c(c12)CCC3,-1,nt,22,56*,141,2,35*,-3
COC(=O)C1=C(C)N(Cc2ccccc2)C(=NCc2cc(OC)c(OC)c(OC)c2)N[C@H]1c1ccccc1,nt,nt,25,70*,6,nt,47*,nt
CCC(C(=O)OC)n1cnc2c(nnn2-c2ccc(OC)cc2)c1=O (centres undefined),1,nt,-7,1,-13,4,nt,nt
Cc1ccc2c(c1)N(C)/C(=C/c1cccc[n+]1C)S2,8,-96,23,67*,18,6,91*,1
Nc1ccc(Nc2ccccc2)c(S(=O)(=O)O)c1,-12,0,18,67*,-5,6,57*,-1
CC(=O)C1=C(C)NC(SCC(N)=O)=C(C#N)C1c1ccco1 (centres undefined),5,11,-4,2,15,9,nt,nt
C[C@H]1CN([C@@H](C)CO)C(=O)Cc2cc(NC(=O)C3CC3)ccc2O[C@@H]1CN(C)S(=O)(=O)c1ccccc1,nt,-51,nt,nt,nt,nt,nt,nt
C=CCn1cccc(C(=O)Nc2ccc(OC)c(Cl)c2)c1=O,nt,-5,-9,48*,-3,nt,-10,6
CCCCc1c(C)nc2ccc(OC)cc2c1SCCC(=O)O,-3,nt,6,42*,21,-11,27,nt
COc1ccc(CC(=O)N2CCc3cc(OC)c(OC)cc3C2)cc1,5,13,1,0,-4,-1,nt,nt
